ChEMBL document CHEMBL3525912, “Sulfation of 4-hydroxy toremifene: individual variability, isoform specificity, and contribution to toremifene pharmacogenomics” (Drug Metab Dispos, 2012)
Each block holds one molecule with its values, some of them ahead of it.

What was measured:
[1] = Drug level in human liver cytosol assessed as SULT1A1 copy number-3--mediated compound formation treated with 4-OH-TOR by HPLC analysis; format: ADME, tissue-based
In short: (§1)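 Liver cytosols from individual donors (100 µg protein) with 100 µM 4-OH-TOR, 20 µM [35S]PAPS, 50 mM potassium phosphate pH 6.2, 15 min at 37 °C. Sulfate measured by C18 radio-HPLC. SULT1A1 copy number by TaqMan qPCR against RNaseP, quadruplicate samples. Genotype–activity relation analysed by ANOVA. Triplicate incubations.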

[2] = Retention time of the compound; format: physicochemical
In short: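 Symmetry C18 column (4.6 × 150 mm) run at 1.0 mL/min. Gradient: 2 mM TBAHS with 30% acetonitrile for 35 min, 45% acetonitrile for 15 min, then 30% for 20 min. 100 µl injection, flow scintillation detection.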

[3] = Drug level in human liver cytosol assessed as SULT1A1 copy number-1-mediated compound formation treated with 4-OH-TOR by HPLC analysis; format: ADME, tissue-based; in short: as §1
[4] = Drug level in human liver cytosol assessed as SULT1A1 3'UTR ACG/GTA copy number-3-mediated compound formation treated with 4-OH-toremifene by HPLC analysis; format: ADME, tissue-based; in short: as §1
[5] = Drug level in human liver cytosol assessed as SULT1A1 copy number-2--mediated compound formation treated with 4-OH-TOR by HPLC analysis; format: ADME, tissue-based; in short: as §1
[6] = Drug level in human liver cytosol assessed as SULT1A1 3'UTR GTA/GTA copy number-2-mediated compound formation treated with 4-OH-toremifene by HPLC analysis; format: ADME, tissue-based; in short: as §1
[7] = Drug level in human liver cytosol assessed as SULT1A1 3'UTR ACG/ACG copy number-3-mediated compound formation treated with 4-OH-toremifene by HPLC analysis; format: ADME, tissue-based; in short: as §1
[8] = Drug level in human liver cytosol assessed as SULT1A1*1/2 single nucleotide polymorphism-mediated compound formation treated with 4-OH-TOR by HPLC analysis; format: ADME, tissue-based; in short: as §1
[9] = Drug level in human liver cytosol assessed as SULT1A1 3'UTR ACG/ACG copy number-2-mediated compound formation treated with 4-OH-toremifene by HPLC analysis; format: ADME, tissue-based; in short: as §1
[10] = Drug level in human liver cytosol assessed as SULT1A1 3'UTR ACG/GTA copy number-2-mediated compound formation treated with 4-OH-toremifene by HPLC analysis; format: ADME, tissue-based; in short: as §1
[11] = Drug metabolism in human liver cytosol assessed as SULT1A1 3'UTR ACG/GTA copy number-3-mediated 4-(4-chloro-1-(4-(2-(dimethylamino)ethoxy)phenyl)-2-phenylbut-1-enyl)phenyl hydrogen sulfate formation by HPLC analysis; format: ADME, tissue-based; in short: as §1
[12] = Drug metabolism in human liver cytosol assessed as SULT1A1 3'UTR ACG/ACG copy number-3-mediated 4-(4-chloro-1-(4-(2-(dimethylamino)ethoxy)phenyl)-2-phenylbut-1-enyl)phenyl hydrogen sulfate formation by HPLC analysis; format: ADME, tissue-based; in short: as §1
[13] = system: Liver cytosol; experiment: Drug metabolism in human liver cytosol assessed as 4-(4-chloro-1-(4-(2-(dimethylamino)ethoxy)phenyl)-2-phenylbut-1-enyl)phenyl hydrogen sulfate formation after 15 mins by HPLC analysis in presence of 20 uM PAPS and 0.1 to 10 uM SULT1A1 inhibitor DCNP; format: ADME; details: 0.25 h
In short: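 Pooled human liver cytosol sulfating 4-OH-TOR with 20 µM PAPS, pH 6.2, plus 0.1–10 µM (final) ethanol-dissolved inhibitor. After 15 min the reaction was stopped with acetonitrile:acetic acid (96:4) and sulfate quantified by radio-HPLC. IC50 calculated. Three separate determinations.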

[14] = Drug metabolism in human liver cytosol assessed as SULT1A1 3'UTR ACG/ACG copy number-2 -mediated 4-(4-chloro-1-(4-(2-(dimethylamino)ethoxy)phenyl)-2-phenylbut-1-enyl)phenyl hydrogen sulfate formation by HPLC analysis; format: ADME, tissue-based; in short: as §1
[15] = Drug metabolism in human liver cytosol assessed as SULT1A1 3'UTR ACG/GTA copy number-2-mediated 4-(4-chloro-1-(4-(2-(dimethylamino)ethoxy)phenyl)-2-phenylbut-1-enyl)phenyl hydrogen sulfate formation by HPLC analysis; format: ADME, tissue-based; in short: as §1
[16] = Drug metabolism in human liver cytosol assessed as SULT1A1 3'UTR GTA/GTA copy number-2-mediated 4-(4-chloro-1-(4-(2-(dimethylamino)ethoxy)phenyl)-2-phenylbut-1-enyl)phenyl hydrogen sulfate formation by HPLC analysis; format: ADME, tissue-based; in short: as §1
[17] = Drug metabolism in human liver cytosol assessed as SULT1A1*1/2 single nucleotide polymorphism-mediated 4-(4-chloro-1-(4-(2-(dimethylamino)ethoxy)phenyl)-2-phenylbut-1-enyl)phenyl hydrogen sulfate formation by HPLC analysis; format: ADME, tissue-based; in short: as §1
[18] = Drug metabolism in human liver cytosol assessed as SULT1A1 copy number-2-mediated 4-(4-chloro-1-(4-(2-(dimethylamino)ethoxy)phenyl)-2-phenylbut-1-enyl)phenyl hydrogen sulfate formation by HPLC analysis; format: ADME, tissue-based; in short: as §1
[19] = Drug metabolism in human liver cytosol assessed as SULT1A1 copy number-3-mediated 4-(4-chloro-1-(4-(2-(dimethylamino)ethoxy)phenyl)-2-phenylbut-1-enyl)phenyl hydrogen sulfate formation by HPLC analysis; format: ADME, tissue-based; in short: as §1
[20] = system: Liver cytosol; experiment: Drug metabolism in human liver cytosol assessed as 4-(4-chloro-1-(4-(2-(dimethylamino)ethoxy)phenyl)-2-phenylbut-1-enyl)phenyl hydrogen sulfate formation measured per mg of protein after 15 mins by Michaelis-Menten equation in presence of 20 uM PAPS; format: ADME; details: 0.25 h
In short: (§2)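 Human liver cytosol (protein by Bradford) incubated with 4-OH-TOR (0.1–30 µM for kinetics), 20 µM [35S]PAPS, 50 mM potassium phosphate pH 6.2, final DMSO <0.1%, 15 min at 37 °C. Stopped with acetonitrile:acetic acid (96:4). Sulfate measured by radio-HPLC, background taken from a substrate-free vehicle control. Triplicate incubations.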

[21] = system: Liver cytosol; experiment: Drug metabolism in human liver cytosol assessed as 4-(4-chloro-1-(4-(2-(dimethylamino)ethoxy)phenyl)-2-phenylbut-1-enyl)phenyl hydrogen sulfate formation after 15 mins by Michaelis-Menten equation in presence of 20 uM PAPS; format: ADME; details: 0.25 h, read-out: Km(app); in short: as §2
[22] = system: Liver cytosol; experiment: Drug metabolism in human liver cytosol assessed as 4-(4-chloro-1-(4-(2-(dimethylamino)ethoxy)phenyl)-2-phenylbut-1-enyl)phenyl hydrogen sulfate formation measured per mg of protein treated with 0.1 to 30 after 15 mins by HPLC analysis; format: ADME, tissue-based; details: 0.25 h; in short: as §2
[23] = Drug metabolism in human liver cytosol assessed as SULT1A1 copy number-1-mediated 4-(4-chloro-1-(4-(2-(dimethylamino)ethoxy)phenyl)-2-phenylbut-1-enyl)phenyl hydrogen sulfate formation by HPLC analysis; format: ADME, tissue-based; in short: as §1

Drug metabolism [1]: metabolite_detected | Retention_time [2]: 12.1 min | Drug metabolism [3]: metabolite_detected | Drug metabolism [4]: metabolite_detected | Drug metabolism [5]: metabolite_detected | Drug metabolism [6]: metabolite_detected | Drug metabolism [7]: metabolite_detected | Drug metabolism [8]: metabolite_detected | Drug metabolism [9]: metabolite_detected | Drug metabolism [10]: metabolite_detected
SMILES: CN(C)CCOc1ccc(/C(=C(/CCCl)c2ccccc2)c2ccc(OS(=O)(=O)O)cc2)cc1

Retention_time [2]: 45.2 min | Drug metabolism [11]: metabolite_detected | Drug metabolism [12]: metabolite_detected | Drug metabolism [13]: metabolite_not_detected | Drug metabolism [14]: metabolite_detected | Drug metabolism [15]: metabolite_detected | Drug metabolism [16]: metabolite_detected | Drug metabolism [17]: metabolite_detected | Drug metabolism [18]: metabolite_detected | Drug metabolism [19]: metabolite_detected | Vmax [20]: 1.4 nmol/min/mg | Km [21]: 3.5 µM | Drug metabolism [22]: 0.0003 nmol/min | Drug metabolism [23]: metabolite_detected
SMILES: CN(C)CCOc1ccc(/C(=C(/CCCl)c2ccccc2)c2ccc(O)cc2)cc1 [4-HYDROXYTORMIFENE]
